Results on two compounds are retold here after ChEMBL document CHEMBL3612019, “Revisiting 1,3,4-Oxadiazol-2-ones: Utilization in the Development of ABHD6 Inhibitors” (Bioorg Med Chem, 2015).

Each structure is given as a SMILES string. Calls of active or inactive are those of the source. The rule behind the calls is not given here.

Assay [1] has as its target T1, Monoglyceride lipase (Homo sapiens, UniProt Q99685).
T1 sequence (Q99685 whole entry): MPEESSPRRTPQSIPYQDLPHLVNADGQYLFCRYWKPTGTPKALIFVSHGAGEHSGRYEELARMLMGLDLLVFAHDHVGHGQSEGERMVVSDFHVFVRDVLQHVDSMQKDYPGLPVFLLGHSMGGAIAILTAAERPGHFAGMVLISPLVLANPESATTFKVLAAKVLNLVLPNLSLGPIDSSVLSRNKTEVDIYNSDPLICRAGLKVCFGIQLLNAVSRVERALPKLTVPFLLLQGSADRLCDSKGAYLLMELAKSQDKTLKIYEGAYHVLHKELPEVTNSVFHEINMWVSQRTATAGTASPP
Put plainly: Inhibition of human MAGL expressed in HEK293 cells pre-incubated for 10 mins before 2-AG substrate addition by HPLC method. It is filed as cell-based. Particulars: read-out: IC50. The procedure, abridged:
(§1)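 Lysates of hMAGL-overexpressing HEK293 cells in 50 mM Tris–HCl pH 7.4 with 1 mM EDTA. After a 10 min preincubation with inhibitor or DMSO, 2-AG was added (final 50 µM) and incubated 10 min at 37 °C. The reaction was stopped and samples centrifuged. Arachidonic acid formation and 2-AG depletion were measured by HPLC. Replicates as for the FAAH assay.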

Assay [2] has as its target T2, Monoglyceride lipase (Homo sapiens) (UniProt Q99685).
T2 sequence (whole entry): T1 sequence (Q99685 whole entry)
The assay can be described thus: Inhibition of human MAGL expressed in HEK293 cells at 10 uM pre-incubated for 10 mins before 2-AG substrate addition by HPLC method. It is filed as cell-based. The gist of the method: as §1

For assay [3], the target named is T3, Fatty-acid amide hydrolase 1 (Mus musculus) (UniProt O08914).
T3 sequence (whole entry): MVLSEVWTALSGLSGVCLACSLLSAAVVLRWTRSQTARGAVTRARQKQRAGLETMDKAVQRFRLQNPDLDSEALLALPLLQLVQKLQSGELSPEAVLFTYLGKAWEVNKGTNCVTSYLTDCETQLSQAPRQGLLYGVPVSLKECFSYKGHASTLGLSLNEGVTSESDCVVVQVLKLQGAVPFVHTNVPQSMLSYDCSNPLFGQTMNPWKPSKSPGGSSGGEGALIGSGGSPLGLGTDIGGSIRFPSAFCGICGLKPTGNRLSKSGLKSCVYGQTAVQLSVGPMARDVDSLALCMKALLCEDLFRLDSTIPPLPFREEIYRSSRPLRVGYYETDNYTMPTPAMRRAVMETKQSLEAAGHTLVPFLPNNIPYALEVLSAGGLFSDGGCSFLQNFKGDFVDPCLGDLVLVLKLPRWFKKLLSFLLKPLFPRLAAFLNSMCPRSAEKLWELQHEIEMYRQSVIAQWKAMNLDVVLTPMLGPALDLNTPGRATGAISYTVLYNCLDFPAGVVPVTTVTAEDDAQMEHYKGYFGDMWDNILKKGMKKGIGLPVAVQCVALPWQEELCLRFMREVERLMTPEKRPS
The assay can be described thus: Inhibition of FAAH in mouse whole brain membranes at 32.5 uM incubated for 1 hr by TAMRA-FP probe based competitive activity-based protein profiling assay. It is filed as cell membranes. Particulars: Membrane. The gist of the method: (§2)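 Competitive ABPP on mouse brain membranes (100 µg) treated 1 h with DMSO or inhibitor. TAMRA-FP labelling then ran 1 h at RT (final probe 2 µM). Reaction was quenched with gel loading buffer and proteins resolved by 10% SDS–PAGE for fluorescent band read-out. WWL70 located the ABHD6 band. Gels are representative of two experiments.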

For assay [4], the target named is T4, Monoglyceride lipase (Mus musculus) (UniProt O35678).
T4 sequence (whole entry): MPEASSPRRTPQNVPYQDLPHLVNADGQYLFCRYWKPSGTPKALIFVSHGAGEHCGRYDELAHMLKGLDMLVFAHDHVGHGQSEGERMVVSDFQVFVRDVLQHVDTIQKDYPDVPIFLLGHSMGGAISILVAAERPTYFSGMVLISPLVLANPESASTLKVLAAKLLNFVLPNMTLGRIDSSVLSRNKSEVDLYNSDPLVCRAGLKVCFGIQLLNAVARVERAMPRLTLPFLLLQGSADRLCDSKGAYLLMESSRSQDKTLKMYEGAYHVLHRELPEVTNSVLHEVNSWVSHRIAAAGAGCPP
Put plainly: Inhibition of MAGL in mouse whole brain membranes at 32.5 uM incubated for 1 hr by TAMRA-FP probe based competitive activity-based protein profiling assay. It is filed as cell membranes. Particulars: Membrane. The procedure, abridged: as §2

In assay [5] the target is T5, Lysophosphatidylserine lipase ABHD12 (Mus musculus) (UniProt Q99LR1).
T5 sequence (whole entry): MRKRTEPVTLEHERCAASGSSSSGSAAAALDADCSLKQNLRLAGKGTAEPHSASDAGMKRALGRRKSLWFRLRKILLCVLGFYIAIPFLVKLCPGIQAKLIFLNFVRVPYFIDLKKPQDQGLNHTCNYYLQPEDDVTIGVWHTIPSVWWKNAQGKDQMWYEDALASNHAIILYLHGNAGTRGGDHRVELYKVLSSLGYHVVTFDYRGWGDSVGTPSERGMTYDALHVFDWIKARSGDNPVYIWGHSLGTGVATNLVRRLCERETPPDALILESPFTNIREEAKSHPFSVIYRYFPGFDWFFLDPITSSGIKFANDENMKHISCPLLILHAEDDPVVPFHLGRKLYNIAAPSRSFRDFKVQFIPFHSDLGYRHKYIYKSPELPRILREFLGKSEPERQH
Put plainly: Inhibition of ABHD12 in mouse whole brain membranes at 32.5 uM incubated for 1 hr by TAMRA-FP probe based competitive activity-based protein profiling assay. The settings on record: Membrane. It is filed as cell membranes. The gist of the method: as §2

In assay [6] the target is Cannabinoid receptor 1 (Rattus norvegicus) (UniProt P20272). Put plainly: Agonist activity at CB1R in rat cerebellar membranes at 10 uM by [35S]GTPgammaS binding assay. It is filed as functional, cell membranes. The settings on record: Cerebellum, Membrane. The gist of the method: (§3)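 Rat cerebellar membranes, [35S]GTPγS binding. Agonist activity is read as % of basal binding. Antagonist activity is read as % of the HU210-evoked response. Compound tested at 10 µM. Values are mean (range), n = 2.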
Cannabinoid receptor 1 (Rattus norvegicus), sequence (P20272 whole entry): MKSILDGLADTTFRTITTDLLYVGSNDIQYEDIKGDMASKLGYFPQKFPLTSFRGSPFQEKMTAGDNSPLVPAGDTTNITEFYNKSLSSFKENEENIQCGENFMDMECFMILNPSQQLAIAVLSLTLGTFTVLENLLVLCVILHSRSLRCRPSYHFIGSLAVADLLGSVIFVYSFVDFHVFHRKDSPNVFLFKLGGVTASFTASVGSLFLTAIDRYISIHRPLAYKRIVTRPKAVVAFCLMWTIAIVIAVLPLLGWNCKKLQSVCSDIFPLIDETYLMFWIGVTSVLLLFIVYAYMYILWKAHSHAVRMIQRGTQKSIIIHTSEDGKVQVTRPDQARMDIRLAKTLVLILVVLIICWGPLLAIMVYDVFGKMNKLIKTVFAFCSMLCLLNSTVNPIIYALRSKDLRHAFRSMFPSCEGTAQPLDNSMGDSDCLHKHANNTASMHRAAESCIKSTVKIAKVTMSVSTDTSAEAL
In general terms: Binding of GTPγS marks nucleotide exchange on a G protein.

The target in assay [7] is Cannabinoid receptor 2 (Homo sapiens) (UniProt P34972). The assay can be described thus: Agonist activity at human CB2R expressed in CHO cell membranes at 10 uM by [35S]GTPgammaS binding assay. It is filed as functional.
Cannabinoid receptor 2 (Homo sapiens), sequence (P34972 whole entry): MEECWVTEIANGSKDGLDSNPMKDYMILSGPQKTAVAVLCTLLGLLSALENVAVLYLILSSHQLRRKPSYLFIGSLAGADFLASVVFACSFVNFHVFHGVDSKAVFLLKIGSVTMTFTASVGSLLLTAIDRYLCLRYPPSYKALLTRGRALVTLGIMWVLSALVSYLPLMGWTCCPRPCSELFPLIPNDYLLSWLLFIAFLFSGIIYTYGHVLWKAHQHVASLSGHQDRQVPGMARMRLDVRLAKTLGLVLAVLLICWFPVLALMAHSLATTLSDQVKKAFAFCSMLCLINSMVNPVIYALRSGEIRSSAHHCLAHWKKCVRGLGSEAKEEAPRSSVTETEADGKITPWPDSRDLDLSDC
The target of assay [8] is Cannabinoid receptor 1 (Rattus norvegicus) (UniProt P20272). The assay can be described thus: Antagonist activity at CB1R in rat cerebellar membranes assessed as inhibition of HU210-induced response at 10 uM by [35S]GTPgammaS binding assay. It is filed as functional, cell membranes. The settings on record: Cerebellum, Membrane. The gist of the method: as §3
Assay [9] concerns the target T6, Monoacylglycerol lipase ABHD6 (Homo sapiens, UniProt Q9BV23).
T6 sequence (Q9BV23 whole entry): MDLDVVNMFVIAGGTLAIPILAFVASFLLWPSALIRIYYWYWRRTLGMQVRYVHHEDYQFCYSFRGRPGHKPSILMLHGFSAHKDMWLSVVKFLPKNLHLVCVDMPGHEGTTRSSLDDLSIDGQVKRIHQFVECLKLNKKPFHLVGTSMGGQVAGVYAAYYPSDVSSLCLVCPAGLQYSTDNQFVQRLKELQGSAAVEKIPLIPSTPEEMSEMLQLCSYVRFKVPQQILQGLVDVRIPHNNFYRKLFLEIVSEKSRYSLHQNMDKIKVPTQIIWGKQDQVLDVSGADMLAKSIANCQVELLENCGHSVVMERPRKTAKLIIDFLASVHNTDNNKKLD
Put plainly: Inhibition of human ABHD6 expressed in HEK293 cells at 1 uM pre-incubated for 10 mins before 2-AG substrate addition followed by rapid 40 fold compound dilution measured after 60 mins by HPLC method. It is filed as cell-based.

As a reminder, the IC50 is the concentration that gives 50% inhibition. With `Nc1cccc(Cn2nc(Oc3ccccc3)oc2=O)c1`, the 50% inhibitory concentration (IC50) in [1] is 7.94 µM.

For orientation: inhibition means the percentage by which the read-out fell short of the control. In turn, `COc1nn(Cc2cccc(N)c2)c(=O)o1` showed an inhibition in assay [2] of 21%. For the same compound, the inhibition result in assay [3], in [4] and in [5] was “Active” throughout. For the same compound, the values for the Activity in [6] and in assay [7] were 96% and 107%, respectively. Further, the % of HU210 response in [8] worked out at 104%. Half-maximal inhibition in assay [9] (IC50) required 3.63 µM.
